Test results reported in ChEMBL document CHEMBL1687901 (J Med Chem, 2011).
Converted amounts (≈) assume the structure as drawn.

What was measured:
Type in all cases: functional
Streptococcus pneumoniae [1] = experiment: Antibacterial activity against tetracycline-resistant Streptococcus pneumoniae isolate 160 harboring tet(M) gene by CLSI M07-A8 method
How it was run: (§1)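 MICs were determined by CLSI broth microdilution in freshly prepared cation-adjusted Mueller Hinton broth, kept at 4 °C before use. Defibrinated horse blood was added as appropriate. Runs met QC ranges for comparator antibiotics with ATCC quality control strains.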

Staphylococcus aureus [2] = experiment: Antibacterial activity against wild type Staphylococcus aureus Smith ATCC 13709 by CLSI M07-A8 method
Streptococcus pneumoniae [3] = experiment: Antibacterial activity against Streptococcus pneumoniae ATCC 49619 by CLSI M07-A8 method
Escherichia coli [4] = experiment: Antibacterial activity against tetracycline-resistant Escherichia coli isolate 155 harboring tet(A) gene by CLSI M07-A8 method
How it was run: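 MICs were determined by CLSI broth microdilution in freshly prepared cation-adjusted Mueller Hinton broth, kept at 4 °C before use. Defibrinated horse blood was added as appropriate. The highest concentration tested was 32 μg/mL. Runs met QC ranges for comparator antibiotics with ATCC quality control strains.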

Staphylococcus aureus [5] = experiment: Antibacterial activity against tetracycline-resistant Staphylococcus aureus isolate 158 harboring tet(K) gene by CLSI M07-A8 method; how it was run: as §1
Staphylococcus aureus [6] = experiment: Antibacterial activity against tetracycline-resistant Staphylococcus aureus isolate 161 harboring tet(M) gene by CLSI M07-A8 method; how it was run: as §1
Escherichia coli [7] = experiment: Antibacterial activity against Escherichia coli ATCC 25922 by CLSI M07-A8 method
Klebsiella pneumoniae = experiment: Antibacterial activity against Klebsiella pneumoniae ATCC 13883 by CLSI M07-A8 method

Row | Compound | MIC (Streptococcus pneumoniae [1]) | MIC (Staphylococcus aureus [2]) | MIC (Streptococcus pneumoniae [3]) | MIC (Escherichia coli [4]) | MIC (Staphylococcus aureus [5]) | MIC (Staphylococcus aureus [6]) | MIC (Escherichia coli [7]) | MIC (Klebsiella pneumoniae)
1 | CN(C)[C@@H]1C(O)=C(C(N)=O)C(=O)[C@@]2(O)C(O)=C3C(=O)c4c(O)cnc(Cl)c4C[C@H]3C[C@@H]12.Cl | 32 µg/mL | 1 µg/mL | 1 µg/mL | > 32 µg/mL | 32 µg/mL | 32 µg/mL | 2 µg/mL | 4 µg/mL
2 | CN(C)[C@@H]1C(O)=C(C(N)=O)C(=O)[C@@]2(O)C(O)=C3C(=O)c4c(O)cnc(F)c4C[C@H]3C[C@@H]12.Cl | 8 µg/mL | 0.063 µg/mL | 0.016 µg/mL | > 32 µg/mL | 8 µg/mL | 8 µg/mL | 0.25 µg/mL | 0.5 µg/mL
3 | CN(C)CCNc1nc(Cl)c2c(c1O)C(=O)C1=C(O)[C@]3(O)C(=O)C(C(N)=O)=C(O)[C@@H](N(C)C)[C@@H]3C[C@@H]1C2.Cl | 2 µg/mL | 2 µg/mL | 0.5 µg/mL | 32 µg/mL | 1 µg/mL | 4 µg/mL | 4 µg/mL | 8 µg/mL
4 | CN(C)[C@@H]1C(O)=C(C(N)=O)C(=O)[C@@]2(O)C(O)=C3C(=O)c4c(O)c(NCC(C)(C)CN5CCCC5)nc(Cl)c4C[C@H]3C[C@@H]12.Cl | 0.25 µg/mL | 0.5 µg/mL | 0.031 µg/mL | 8 µg/mL | 0.125 µg/mL | 2 µg/mL | 2 µg/mL | 4 µg/mL
5 | CN(C)CC(C)(C)CNc1nc(F)c2c(c1O)C(=O)C1=C(O)[C@]3(O)C(=O)C(C(N)=O)=C(O)[C@@H](N(C)C)[C@@H]3C[C@@H]1C2.Cl | 1 µg/mL | 1 µg/mL | 0.5 µg/mL | 8 µg/mL | 0.5 µg/mL | 2 µg/mL | 1 µg/mL | 2 µg/mL
6 | CCCc1nc(Cl)c2c(c1O)C(=O)C1=C(O)[C@]3(O)C(=O)C(C(N)=O)=C(O)[C@@H](N(C)C)[C@@H]3C[C@@H]1C2.Cl | 4 µg/mL | 1 µg/mL | 1 µg/mL | > 32 µg/mL | 4 µg/mL | 4 µg/mL | > 32 µg/mL | 32 µg/mL
7 | Cc1nc(Cl)c2c(c1O)C(=O)C1=C(O)[C@]3(O)C(=O)C(C(N)=O)=C(O)[C@@H](N(C)C)[C@@H]3C[C@@H]1C2.Cl | 8 µg/mL | 2 µg/mL | 0.5 µg/mL | > 32 µg/mL | 16 µg/mL | 8 µg/mL | 8 µg/mL | 8 µg/mL
8 | CNc1nc(Cl)c2c(c1O)C(=O)C1=C(O)[C@]3(O)C(=O)C(C(N)=O)=C(O)[C@@H](N(C)C)[C@@H]3C[C@@H]1C2.Cl.Cl.Cl | 4 µg/mL | 0.016 µg/mL | 0.016 µg/mL | 32 µg/mL | 2 µg/mL | 1 µg/mL | 0.125 µg/mL | 0.5 µg/mL
9 | CC(C)Nc1nc(Cl)c2c(c1O)C(=O)C1=C(O)[C@]3(O)C(=O)C(C(N)=O)=C(O)[C@@H](N(C)C)[C@@H]3C[C@@H]1C2.Cl.Cl.Cl | 16 µg/mL | 1 µg/mL | 2 µg/mL | > 32 µg/mL | 2 µg/mL | 4 µg/mL | 32 µg/mL | 32 µg/mL
10 | CC(C)CCNc1nc(Cl)c2c(c1O)C(=O)C1=C(O)[C@]3(O)C(=O)C(C(N)=O)=C(O)[C@@H](N(C)C)[C@@H]3C[C@@H]1C2.Cl.Cl.Cl | 32 µg/mL | 0.25 µg/mL | 8 µg/mL | > 32 µg/mL | 0.25 µg/mL | 2 µg/mL | > 32 µg/mL | > 32 µg/mL
11 | COCCNc1nc(Cl)c2c(c1O)C(=O)C1=C(O)[C@]3(O)C(=O)C(C(N)=O)=C(O)[C@@H](N(C)C)[C@@H]3C[C@@H]1C2.Cl.Cl.Cl | 4 µg/mL | 0.031 µg/mL | 0.063 µg/mL | 32 µg/mL | 1 µg/mL | 4 µg/mL | 1 µg/mL | 4 µg/mL
12 | CCCc1nc(N(C)C)c2c(c1O)C(=O)C1=C(O)[C@]3(O)C(=O)C(C(N)=O)=C(O)[C@@H](N(C)C)[C@@H]3C[C@@H]1C2.Cl.Cl | 2 µg/mL | 1 µg/mL | 1 µg/mL | > 32 µg/mL | 1 µg/mL | 2 µg/mL | 16 µg/mL | 16 µg/mL
13 | CN(C)[C@@H]1C(O)=C(C(N)=O)C(=O)[C@@]2(O)C(O)=C3C(=O)c4c(O)cncc4C[C@H]3C[C@@H]12.Cl.Cl | 32 µg/mL | 1 µg/mL | 0.25 µg/mL | > 32 µg/mL | 16 µg/mL | 32 µg/mL | 0.5 µg/mL | 1 µg/mL
14 | COc1ncc(O)c2c1C[C@H]1C[C@H]3[C@H](N(C)C)C(O)=C(C(N)=O)C(=O)[C@@]3(O)C(O)=C1C2=O.Cl.Cl | 16 µg/mL | 0.125 µg/mL | 0.063 µg/mL | > 32 µg/mL | 4 µg/mL | 8 µg/mL | 0.25 µg/mL | 1 µg/mL
15 | CC(C)OCCNc1nc(Cl)c2c(c1O)C(=O)C1=C(O)[C@]3(O)C(=O)C(C(N)=O)=C(O)[C@@H](N(C)C)[C@@H]3C[C@@H]1C2.Cl.Cl.Cl | 4 µg/mL | 0.5 µg/mL | 0.031 µg/mL | > 32 µg/mL | 0.25 µg/mL | 2 µg/mL | 8 µg/mL | 16 µg/mL
16 | CN(C)[C@@H]1C(O)=C(C(N)=O)C(=O)[C@@]2(O)C(O)=C3C(=O)c4c(O)cnc(-c5ccccc5)c4C[C@H]3C[C@@H]12.Cl.Cl | 4 µg/mL | 0.063 µg/mL | 0.031 µg/mL | > 32 µg/mL | 1 µg/mL | 32 µg/mL | 0.5 µg/mL | 2 µg/mL
17 | CCNc1nc(Cl)c2c(c1O)C(=O)C1=C(O)[C@]3(O)C(=O)C(C(N)=O)=C(O)[C@@H](N(C)C)[C@@H]3C[C@@H]1C2.Cl.Cl.Cl | 4 µg/mL | 0.031 µg/mL | 0.031 µg/mL | 16 µg/mL | 0.5 µg/mL | 1 µg/mL | 0.5 µg/mL | 2 µg/mL
18 | CC(C)CNc1nc(Cl)c2c(c1O)C(=O)C1=C(O)[C@]3(O)C(=O)C(C(N)=O)=C(O)[C@@H](N(C)C)[C@@H]3C[C@@H]1C2.Cl.Cl.Cl | 8 µg/mL | 0.5 µg/mL | 1 µg/mL | > 32 µg/mL | 0.5 µg/mL | 1 µg/mL | 16 µg/mL | > 32 µg/mL
19 | Cc1ncc(O)c2c1C[C@H]1C[C@H]3[C@H](N(C)C)C(O)=C(C(N)=O)C(=O)[C@@]3(O)C(O)=C1C2=O.Cl.Cl | > 32 µg/mL | 1 µg/mL | 0.25 µg/mL | > 32 µg/mL | 0.5 µg/mL | 32 µg/mL | 1 µg/mL | 1 µg/mL
20 | CN(C)c1ccc(O)c2c1C[C@H]1C[C@H]3[C@H](N(C)C)C(O)=C(C(N)=O)C(=O)[C@@]3(O)C(O)=C1C2=O [MINOCYCLINE] | 8 µg/mL (≈ 17.5 µM) | 0.125 µg/mL (≈ 0.273 µM) | < 0.016 µg/mL | 8 µg/mL (≈ 17.5 µM) | 0.25 µg/mL (≈ 0.546 µM) | 16 µg/mL (≈ 35 µM) | 0.5 µg/mL (≈ 1.09 µM) | –
